In the library only some 2.3% were active in any assay of this set; here they are far more common.
TRPC4 PAM = allosteric potentiators of mouse TRPC4 channel; HEK293 TRPC4beta/mu-opioid, DAMGO EC20, Fluo-4 Ca2+ flux; stronger effect = higher value; B-score at 10 µM; hit rate 0.42% among 310,000; Q9QUQ5;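 active means B-score of calcium response area above 5 SD of library B-scores, with initial fluorescence ratio within 5 SD of library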;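 further: B-score of integrated fluorescence ratio over time as area under calcium response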
TRPC4 block = TRPC4 (mouse) channel inhibition; HEK293 TRPC4beta/mu-opioid, DAMGO-evoked Fluo4 calcium flux; stronger effect = lower value; Q9QUQ5; hit rate 0.39% among 300,000; B-score at 10 µM;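 active means B-score over 3 SD under the library average, no early fluorescence shift, positive overall ratio signal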
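material = TRPC4beta/mu-opioid receptor HEK293 cell line | probe or stimulus = sequential submaximal and maximal DAMGO stimulation | compound dosing = one concentration per compound | measured by = Fluo4 Ca2+ flux fluorescence | evaluation = integrated fluorescence ratio relative to baseline, converted to per-well B score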
TRPC6 act = activates the mouse TRPC6 cation channel; HEK293-TRPC6 membrane potential dye fluorescence; stronger effect = higher value; B-score at 10 µM; hit rate 0.13% among 310,000;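 active means B-score of the integrated fluorescence ratio above library mean plus 3 SD, and starting fluorescence ratio within library mean plus 5 SD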;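 further: higher score means more depolarization so channel activation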
TRPC4 act = TRPC4 (mouse) channel activation; Q9QUQ5; HEK293 TRPC4beta/mu-opioid, Fluo4 calcium fluorescence; stronger effect = higher value; B-score at 10 µM; hit rate 0.49% among 310,000; AID 2237;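 active means B-score above 5 SD of library B-scores, and initial fluorescence ratio not above library mean plus 5 SD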;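 further: positive B-score marks a calcium rise read as TRPC4 activation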
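System: HEK293 cells stably co-expressing mouse TRPC4beta and mu-opioid receptor; Schedule: Fluo4 dye loading 45 min at room temperature, 110 s recording; Detection: Fluo4 fluorescence, kinetic; Evaluation: B-scored integrated calcium fluorescence ratio; Controls: buffer (low) and maximal DAMGO (high).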
TRPC6 inhibitor = mouse TRPC6 channel inhibition; Q61143; HEK293-TRPC6, membrane potential dye, ACh-evoked depolarization; stronger effect = lower value; B-score at 10 µM; hit rate 1.1% among 310,000; AID 2553;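 active means B-score under library mean minus 3 SD, initial fluorescence not abnormally high, positive integrated signal ratio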;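 further: B-score derived from integrated fluorescence ratio over the kinetic read; more negative B-score means stronger inhibition of depolarization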
TRPC4 spec 2 = mouse TRPC4 off-target activity of TRPC6 inhibitors, second screen; shares compounds with TRPC6 inhibitor; HEK293 TRPC4/MOR, membrane potential dye fluorescence; channel activated by saturating DAMGO dose; inhibition, % at 10 µM; hit rate 42% among 920;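 active means compounds whose fluorescence signal differed from control wells by over 3 SD, either direction, in both duplicate plates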
TRPC4 spec = selectivity of TRPC6 inhibitors: effect on mouse TRPC4; shares compounds with TRPC6 inhibitor; HEK293 TRPC4/mu-opioid, membrane potential fluorescence; activity change, negative = inhibition, % at 10 µM; hit rate 61% among 920; AID 2777;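 active means rise or fall in signal beyond 3 SD of buffer-only wells in both replicate plates, either sign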;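 further: integrated kinetic ratio of fluorescence range over baseline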
HEK293 MPD ctr 2-1 = parental HEK293 nonspecific activity of TRPC6 inhibitors, second screen; shares compounds with TRPC6 inhibitor; parental HEK293 membrane potential dye fluorescence; maximal acetylcholine challenge after compound addition; signal change vs control, % at 10 µM; hit rate 31% among 920; AID 2779;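 active means membrane potential signal moving either way by over 3 SD of the maximum-effect control, in both duplicate plates, meaning non-specific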
HEK293 MPD ctr-1 = checks TRPC6 inhibitor effects in parental HEK293 cells. shares compounds with TRPC6 inhibitor. parental HEK293 membrane potential dye fluorescence. membrane potential signal change, % at 10 µM. hit rate 60% among 920. AID 2780;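 active means membrane potential signal shifting up or down by more than 3 SD of buffer-only wells, on both duplicate plates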
HEK293 MPD ctr-2 = parental HEK293 nonspecific activity of TRPC6 modulators. shares compounds with TRPC6 inhibitor. membrane potential dye fluorescence. membrane potential signal change, % at 10 µM. hit rate 51% among 2,400;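 active means membrane potential signal moves up or down beyond 5 SD from buffer-only wells, on both duplicate plates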
HEK293 MPD ctr 2-2 = second check of TRPC6 modulator effects in parental HEK293 cells; membrane potential dye fluorescence; after compound, maximal acetylcholine stimulation; AID 488926; shares compounds with TRPC6 inhibitor; inhibition, % at 10 µM; hit rate 14% among 2,400;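 active means membrane potential signal drops by more than 5 SD from the mean control signal, in both duplicate plates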;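 further: plate controls were acetylcholine ECmax control wells for no effect and buffer only wells for full effect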
TRPC4/MOR mod = selectivity of TRPC6 modulators against mouse TRPC4 | shares compounds with TRPC6 inhibitor | percent change from control (negative = decrease, positive = increase), % at 10 µM | hit rate 69% among 2,400 | AID 488927 | HEK293 TRPC4/mu-opioid, membrane potential fluorescence;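 active means membrane potential signal moved up or down beyond 5 SD of buffer control wells, in both duplicate plates, actives on both sides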;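 further: plate controls were assay buffer wells for no effect and DAMGO maximal-effect wells for full effect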
TRPC4 ctr inh 2 = second selectivity test of TRPC6 modulators against mouse TRPC4 | shares compounds with TRPC6 inhibitor | HEK293 TRPC4/mu-opioid, membrane potential dye fluorescence; stimulated with maximal-effect DAMGO | inhibition, % at 10 µM | hit rate 55% among 2,400;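 active means drop in membrane potential signal beyond 5 SD of the control wells in both duplicate plates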;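 further: TRPC4 counter screen for TRPC6 hits run under conditions tuned for TRPC6 not TRPC4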
TRPC6 block conf = confirmation of mouse TRPC6 inhibitors | shares compounds with TRPC6 inhibitor | HEK293-TRPC6, membrane potential dye, ACh-evoked depolarization | inhibition, % at 10 µM | hit rate 43% among 3,300 | AID 488960;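 active means fluorescence ratio falls more than 5 SD below the full-stimulation control mean, in both duplicate runs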;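 further: integrated fluorescence ratio of peak minus minimum over baseline after agonist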
TRPC6 act conf = confirmation of mouse TRPC6 activators; shares compounds with TRPC6 inhibitor; HEK293-TRPC6 membrane potential dye fluorescence, FDSS; activation, % at 10 µM; hit rate 11% among 2,800; AID 488961;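 active means ratio signal rise beyond 5 SD above unstimulated control wells' mean, seen in both duplicate runs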;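 further: plate controls were buffer EC0 wells for no effect and acetylcholine ECmax response for full effect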
* = called active by the depositor; i = inactive; nt = no result given; + = active, no number.

SMILES	TRPC4 PAM	TRPC4 block	TRPC6 act	TRPC4 act	TRPC6 inhibitor	HEK293 MPD ctr-2	HEK293 MPD ctr 2-2	TRPC4/MOR mod	TRPC4 ctr inh 2	TRPC6 block conf	TRPC6 act conf	others
C/C(=N\NC(=O)CNC(=O)C1COc2ccccc2O1)c1ccco1 (stereo not drawn)	i	i	i	i	i	nt	nt	nt	nt	nt	nt
O=C(Cn1cccc1C(=O)c1ccccc1)NCc1ccc(F)cc1	i	i	i	i	i	nt	nt	nt	nt	nt	nt
CSCCC1NC(=O)N(C(C)C(=O)Nc2cc(Cl)cc(Cl)c2)C1=O (stereo not drawn)	i	i	i	i	i	nt	nt	nt	nt	nt	nt
CCOc1ccc(N(C(C)C(=O)N2CCCCCC2)S(C)(=O)=O)cc1 (stereo not drawn)	i	i	i	i	i	nt	nt	nt	nt	nt	nt
COc1cc(NC(=O)Cc2cccs2)cc(OC)c1	i	i	i	i	i	nt	nt	nt	nt	nt	nt
COc1cccc2cc(C(=O)NCCc3ccccc3)oc12	i	i	i	i	-6.23*	89.5%*	i	16.0%*	i	i	nt
COc1ccc(S(=O)(=O)Nc2ccc(N3CCOCC3)nc2)cc1	i	i	i	i	-5.02*	i	i	i	i	i	i
CC1CCN(Cc2c(O)ccc3c(=O)c(-c4nc5ccccc5s4)c(N)oc23)CC1	i	i	i	i	i	nt	nt	nt	nt	nt	nt
O=C(CCc1ccccc1)N1CCN(Cc2ccc(F)cc2Cl)CC1	i	i	i	i	i	nt	nt	nt	nt	nt	nt
O=c1[nH]c2ccccc2c2cn(-c3ccccc3)nc12	i	i	i	i	i	nt	nt	nt	nt	nt	nt
O=C(NCCc1ccc(F)cc1)Nc1ccc([N+](=O)[O-])cc1	i	i	i	i	i	nt	nt	nt	nt	nt	nt
COCC(=O)Nc1ncc(S(=O)(=O)c2ccc([N+](=O)[O-])cc2)s1	i	i	i	i	i	nt	nt	nt	nt	nt	nt
CCN(CC)CCNc1ccc(CO)c2sc3ccccc3c(=O)c12	i	i	i	i	-5.25*	-96.0%*	i	-37.0%*	67.0%*	i	i
Cc1cc(N2CCN(c3nc(-c4ccc([N+](=O)[O-])cc4)cs3)CC2)c2ccccc2n1	i	i	i	i	i	nt	nt	nt	nt	nt	nt
COC(=O)C1=C(C)N(c2cc(C)cc(C)c2)/C(=C/c2ccc(O)cc2)C1=O	i	i	i	i	-7.68*	i	i	-16.0%*	67.0%*	i	i
CC(=O)Nc1ccc(NC(=O)C2CCCN(S(=O)(=O)c3ccc(-n4cnnn4)cc3)C2)cc1 (stereo not drawn)	i	i	i	i	-6.61*	nt	nt	nt	nt	i	i	TRPC4 spec 2=i;TRPC4 spec=i;HEK293 MPD ctr 2-1=i;HEK293 MPD ctr-1=i
Cc1cccc(C(=O)NN2C(=O)C3C(c4ccccc4)C=CC(c4ccccc4)C3C2=O)c1 (stereo not drawn)	i	i	i	i	-5*	i	i	i	i	i	i
Cc1nn(C(C)C(=O)N2CCN(c3ccccn3)CC2)c(=O)c2cc3occc3n12 (stereo not drawn)	i	i	i	i	i	nt	nt	nt	nt	nt	nt
CCc1ccc(NC(=O)C2CCN(S(=O)(=O)c3cnc[nH]3)CC2)cc1	i	i	i	i	i	nt	nt	nt	nt	nt	nt
CN(C)CCOC1c2ccccc2C=Cc2ccccc21	i	i	i	i	-5.54*	123.5%*	84.0%*	22.5%*	41.5%*	68.0%*	nt
C(=N\Nc1nc2ccccc2[nH]1)/c1c[nH]c2ccccc12	i	i	i	i	-9.66*	-105.0%*	i	-26.0%*	74.0%*	55.5%*	i
CC1(C)CN=c2s/c(=C\c3ccc(Cl)cc3)c(=O)n2C1	16*	i	i	i	-7.26*	nt	nt	nt	nt	i	i	TRPC4 spec 2=54.0%*;TRPC4 spec=-10.3%*;HEK293 MPD ctr 2-1=i;HEK293 MPD ctr-1=i
CCOC(=O)N1CCC(N2Cc3cccc(C(=O)Nc4cccc(F)c4)c3C2=O)CC1	i	i	i	i	-9.19*	nt	nt	nt	nt	89.5%*	i	TRPC4 spec 2=i;TRPC4 spec=i;HEK293 MPD ctr 2-1=-11.5%*;HEK293 MPD ctr-1=i
COc1ccc(-n2ccnc2SCC(=O)NCc2ccco2)c(OC)c1	i	i	i	i	i	nt	nt	nt	nt	nt	nt
COC(=O)c1ccccc1NC(=O)COC(C)=O	i	i	i	i	i	nt	nt	nt	nt	nt	nt
SMILES	TRPC4 PAM	TRPC4 block	TRPC6 act	TRPC4 act	TRPC6 inhibitor	HEK293 MPD ctr-2	HEK293 MPD ctr 2-2	TRPC4/MOR mod	TRPC4 ctr inh 2	TRPC6 block conf	TRPC6 act conf	others
COCCNC(=S)N(CCc1c(C)[nH]c2ccc(Cl)cc12)Cc1cccnc1	i	i	i	i	-7.04*	nt	nt	nt	nt	i	i	TRPC4 spec 2=i;TRPC4 spec=i;HEK293 MPD ctr 2-1=i;HEK293 MPD ctr-1=i
[O-][n+]1onc2c1CCC(=N/O)/C2=N\Nc1ccccc1	i	i	i	i	i	nt	nt	nt	nt	nt	nt
CC(C)(C)C(=O)/C=c1\s/c(=C\c2ccc(-c3ccc([N+](=O)[O-])cc3)o2)c(=O)n1CC(=O)NC(N)=O	21*	i	57.3*	62*	i	+	i	348.0%*	i	i	418.0%*
Cc1ccc(N(CC(=O)NCc2ccco2)C(=O)CCC(=O)Nc2nccs2)cc1	i	i	i	i	i	nt	nt	nt	nt	nt	nt
COC(=O)c1ccccc1NC(=O)CN1CCC(C)CC1	i	i	i	i	-5.08*	i	i	19.5%*	i	39.0%*	nt
COC(=O)c1cccc(CSC(=S)N2CCCC2)c1	i	i	12.7*	i	i	i	i	i	i	nt	130.0%*

High-throughput results as filed in PubChem BioAssay.
